Measured values: ChEMBL document CHEMBL1165926, “Synthesis and characterization of potent inhibitors of Trypanosoma cruzi dihydrofolate reductase” (Bioorg Med Chem, 2010)

Columns and labels:
[1] = biological target: T1, Bifunctional dihydrofolate reductase-thymidylate synthase (Trypanosoma cruzi, UniProt Q27793); test: Inhibition of Trypanosoma cruzi DHFR by spectrophotometric assay
Procedure, shortened: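 Recombinant bifunctional T. cruzi DHFR-TS in 50 mM Tris-HCl pH 7.0 with DHF, 100 µM NADPH and 0.5–1.0 µg enzyme; velocity from absorbance at 340 nm over 30 s at 22.6 °C. IC50 from velocities at several inhibitor concentrations for each of three DHF concentrations, then averaged; Ki calculated from IC50. Triplicates, repeated on different days.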

[2] = biological target: T2, Dihydrofolate reductase (Homo sapiens, UniProt P00374); test: Inhibition of human DHFR by spectrophotometric assay
T2 sequence (P00374 whole entry): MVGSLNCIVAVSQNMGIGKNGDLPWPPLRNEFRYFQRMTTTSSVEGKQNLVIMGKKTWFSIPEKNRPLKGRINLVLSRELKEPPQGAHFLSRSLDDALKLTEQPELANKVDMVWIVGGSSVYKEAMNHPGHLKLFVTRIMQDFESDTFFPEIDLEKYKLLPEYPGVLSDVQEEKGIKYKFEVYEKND

[3] = biological target: T1, Bifunctional dihydrofolate reductase-thymidylate synthase; test: Inhibition of Trypanosoma cruzi DHFR by Lineweaver-Burke plot
Procedure, shortened: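 Recombinant bifunctional T. cruzi DHFR-TS; 50 mM Tris-HCl pH 7.0 with DHF, 100 µM NADPH and 0.5–1.0 µg enzyme; initial velocity followed at 340 nm for 30 s at 22.6 °C. Velocities taken at five DHF concentrations for each of three inhibitor concentrations; Ki read from Lineweaver–Burk plots.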

T1 sequence (Q27793 whole entry): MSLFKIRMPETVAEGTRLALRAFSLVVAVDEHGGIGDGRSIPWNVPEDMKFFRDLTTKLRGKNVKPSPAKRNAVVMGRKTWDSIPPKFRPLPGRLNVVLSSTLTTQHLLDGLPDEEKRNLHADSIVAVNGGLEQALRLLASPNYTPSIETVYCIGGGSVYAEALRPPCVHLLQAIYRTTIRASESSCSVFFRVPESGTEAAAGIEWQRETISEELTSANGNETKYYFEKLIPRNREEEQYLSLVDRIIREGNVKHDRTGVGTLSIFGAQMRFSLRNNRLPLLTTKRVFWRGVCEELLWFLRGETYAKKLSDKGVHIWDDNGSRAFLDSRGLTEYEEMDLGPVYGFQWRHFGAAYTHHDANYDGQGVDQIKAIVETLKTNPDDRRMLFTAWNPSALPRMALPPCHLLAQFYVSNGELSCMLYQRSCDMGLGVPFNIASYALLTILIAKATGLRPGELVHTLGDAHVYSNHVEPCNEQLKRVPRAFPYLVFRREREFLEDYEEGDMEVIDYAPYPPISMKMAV

Compound	IC50 [1]	Ki [1]	IC50 [2]	Ki [2]	Ki [3]
COC(=O)c1ccc(COc2cc(NCc3ccc4nc(N)nc(N)c4c3)ccc2OC)cc1	57.5 nM	3.3 nM	175 nM	24.5 nM	
COc1cc(NCc2ccc3nc(N)nc(N)c3c2C)cc(OC)c1OC [TRIMETREXATE]	20.2 nM	6.6 nM			
COc1ccc(NCc2ccc3nc(N)nc(N)c3c2)cc1OC	27.1 nM	1.6 nM	85.5 nM	11.8 nM	4.75 nM

More lines, now with the values ahead:

IC50 [1]	Ki [1]	IC50 [2]	Ki [2]	Ki [3]	Compound
61 nM	3.6 nM	357 nM	49.8 nM		COc1ccc(NCc2ccc3nc(N)nc(N)c3c2)cc1OCCCC(=O)O
27 nM	1.6 nM	93.5 nM	13 nM		COC(=O)CCCCOc1cc(NCc2ccc3nc(N)nc(N)c3c2)ccc1OC
23.8 nM	1.3 nM	68.3 nM	9.6 nM	5.68 nM	CCOC(=O)CCCOc1cc(NCc2ccc3nc(N)nc(N)c3c2)ccc1OC
422 nM	24.9 nM	1340 nM	188 nM		CCCN(Cc1ccc2nc(N)nc(N)c2c1)c1ccc(OC)c(OCCCCC(=O)OC)c1
